Rows were chosen to be rich in hits. Some 1.6% of all compounds tested hit in one or more screens of this group.
SIAE inh – human SIAE inhibitors, primary screen, biochemical, fluorescence polarization, FP-Rh probe, 1536-well HTS; Sialate O-acetylesterase (Homo sapiens), Q9HAT2; SIAE FP-Rh probe binding; inhibition, % at 9.66 µM; 370,000 compounds, 0.69% hits;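 active = inhibition above a cutoff: mean of compounds within the control limits plus 3 SD of those, cut at about 17% in these data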;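 note: 0% = plate median of compound wells and 100% = probe without SIAE protein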
mABHD4 FP – ABHD4 inhibitors, primary screen, biochemical, fluorescence polarization, mouse | inhibition, % at 8.92 µM | 370,000 compounds, 0.54% hits | (Lyso)-N-acylphosphatidylethanolamine lipase (Mus musculus), Q8VD66 | purified mABHD4, FP-Rh probe fluorescence polarization;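 active = inhibition exceeding the mean over every tested compound plus 3 SD, cut at about 30% in these data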;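 note: 0% = plate median of compound wells and 100% = S159A mutant with DMSO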
Target sequence (Q8VD66 whole entry, looked up): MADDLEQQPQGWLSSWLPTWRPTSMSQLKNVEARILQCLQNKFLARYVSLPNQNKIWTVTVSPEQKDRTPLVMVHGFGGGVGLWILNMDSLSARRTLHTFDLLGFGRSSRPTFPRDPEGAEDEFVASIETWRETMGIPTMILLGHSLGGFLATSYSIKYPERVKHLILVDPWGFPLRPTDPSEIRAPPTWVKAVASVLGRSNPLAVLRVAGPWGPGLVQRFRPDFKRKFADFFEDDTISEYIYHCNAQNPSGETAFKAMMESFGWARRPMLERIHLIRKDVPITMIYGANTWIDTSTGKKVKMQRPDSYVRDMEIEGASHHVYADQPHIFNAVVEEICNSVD
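Material: mouse ABHD4 enzyme, wild type; Benchmarks: S159A mutant high control, sample median low control; Buffer or medium: HEPES pH 7.0, NaCl, Pluronic buffer; Signal: fluorescence polarization; Read-out: percent inhibition of probe binding, normalized to plate controls; Timing: pre-incubation 45 min, probe exposure 60 min, at 25 °C; Dosing: 8.92 µM, single dose.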
TCR-CD3 inh – inhibitors of human TCR-CD3 interaction, primary screen, biochemical, fluorescence, TAMRA-labeled TCR probe. T-cell receptor (TCR). AID 651800, 2012. 360,000 compounds, 0.37% hits. inhibition, % at 9.4 µM; in the data active = inhibition above about 19%;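 note: recombinant mutant TCR 2C K166C tagged with TAMRA read by polarization; 0% = receptor in buffer alone and 100% = receptor with positive control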
DAGLB inh – DAGLB lipase inhibitors, primary screen, biochemical, fluorescence, HTS | Diacylglycerol lipase-beta (Homo sapiens), Q8NCG7 | HEK293T DAGLB membrane lysate, EnzChek fluorogenic substrate | inhibition, % at 5.17 µM | 340,000 compounds, 0.059% hits; in the data active = inhibition above about 34%;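 note: 0% = enzyme with vehicle and 100% = wells lacking enzyme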
HTRA1 inhibitor – HTRA1 serine protease inhibitors, primary screen, biochemical, fluorescence polarization, HTS | Q92743 | inhibition, % at 5.96 µM | recombinant HTRA1, FP-rhodamine activity-based probe | AID 504803, 2011 | 340,000 compounds, 0.5% hits; in the data active = inhibition above about 36%;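 note: 0% = enzyme with DMSO and 100% = wells lacking enzyme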
SIAE inh conf – human SIAE inhibitors, retest, confirmation, biochemical, fluorescence polarization, FP-Rh probe, triplicate | 2,300 compounds, 13% hits | inhibition, % at 9.66 µM | shares compounds with SIAE inh | SIAE FP-Rh activity-based probe;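 active = mean inhibition of the replicates above the hit cutoff set in the primary screen, cut at about 17% in these data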;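 note: 0% = SIAE with DMSO and probe and 100% = probe without SIAE; inhibitors lower polarization as more probe stays unbound to SIAE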
An asterisk follows results filed as active; / = not tested or not shown.

SMILES	SIAE inh	mABHD4 FP	TCR-CD3 inh	DAGLB inh	HTRA1 inhibitor	SIAE inh conf
CCc1ccc(NC(=O)Nc2ccc3c(c2)N(C)C(=O)CS3)cc1	24.5*	3.8	4.7	-3.3	-17.4	1.4
Cc1ccc(NC(=O)C2CCCN(c3nnc(-n4cccc4)s3)C2)cc1C (stereo not drawn)	-3.9	-3.7	/	/	/	/
COC(=O)CSc1nc2ccc(N)cc2s1	18.1*	7.9	-4.2	1.5	5.8	5.8
O=C(Nc1ccc(Nc2ccccc2)cc1)Nc1ccccc1Cl	23.6*	7.6	-4.0	4.9	32.1	5.1
O=C(NNC(=O)c1ccncc1)c1ccccc1	0.9	-2.4	-0.5	-1.8	-6.5	/
C=CC[C@H]1c2ccccc2[C@H]2N3N=Cc4ccccc4[C@H]3[C@H](CCCC)C(=O)N2N1C(=O)c1ccccc1	3.3	1.6	/	/	/	/
Nn1cc(-c2ccccc2)nc1SCC(=O)NCC1CCCO1 (stereo not drawn)	1.6	-1.4	6.3	0.0	-5.6	/
Cc1sc(NC(=O)CS(=O)(=O)c2ccccc2)c(C(N)=O)c1C	17.2*	-0.2	5.7	0.4	4.1	1.2
C[n+]1c(-c2ccccc2)cc2c(=Cc3ccccc3)c3ccccc3n21	-68.0	-107.6	-17.0	3.8	-14.4	/
COc1cc2ccccc2cc1C(=O)N1CCN(c2ccccn2)CC1	3.7	2.6	6.5	0.6	-10.2	/
c1cc2c3c(cccc3c1)NC(c1ccc3c(c1)OCO3)N2	27.5*	4.8	-1.6	10.4	0.0	8.4
CC(C)[C@@H](C)/C=C/[C@@H](C)[C@H]1CC[C@@H]2[C@]1(C)CCC1[C@]23C=C[C@]2(C[C@@H](O)CC[C@]12C)N(c1cnccn1)O3 (stereo partly drawn)	/	-6.9	-1.0	/	/	/
NS(=O)(=O)c1ccc(NC(=S)NC(=O)/C=C/c2ccco2)cc1	18.8*	29.5	1.8	4.2	1.8	-10.0
Cn1cccc1/C=C1\SC(=S)N(NC(=O)c2ccccc2O)C1=O	-1.8	1.7	0.2	8.2	2.7	/
COc1c(CC=C(C)C)cc(C2CC(=O)c3c(O)cc(O)cc3O2)cc1CC=C(C)C (stereo not drawn)	-22.2	-28.8	7.0	-13.1	-15.4	/
CCOC(=O)Cn1c(=O)oc2cc(S(=O)(=O)NCCCc3ccccc3)ccc21	1.0	-0.6	1.8	-0.9	-5.8	/
CC(C)Cn1c(SCC(=O)c2ccc(Cl)s2)nnc1-c1ccco1	24.5*	2.8	-1.2	-1.8	-21.6	2.6
O=C(O)c1[nH]c2ccccc2c1-c1ccccc1	0.7	5.6	2.0	4.1	6.7	/
Nn1c(SCC(=O)Nc2cc(C(F)(F)F)ccc2Cl)nnc1-c1n[nH]c2c1CCC2	4.0	-1.9	/	/	/	/
FC(F)Oc1ccc(NC(=S)NCc2ccccc2)cc1	3.7	-1.7	1.2	-2.9	-1.7	/
Cc1ccc(S(=O)(=O)Nc2ccc3c(c2)nc(CCN2CCN(c4ccccn4)CC2)n3C)cc1	18.5*	-0.2	7.0	-1.3	1.7	-0.8
Nc1nc2c(ncn2[C@@H]2O[C@H](C(=O)N[C@H](Cc3ccccc3)C(=O)NCc3ccc4c(c3)OCO4)[C@@H](O)[C@H]2O)c(=O)[nH]1	3.7	2.0	1.5	/	/	/
Cc1c[nH]c2cccc(-c3ccc4c(c3)OCO4)c12	7.7	-4.3	/	/	/	/
C=CCNC(=O)c1ccc(-c2nc3ccccc3nc2-c2ccccc2)cc1	32.9*	-7.6	3.0	-1.7	-24.4	-1.3
O=C(OCC(=O)N1CCN(C(=O)COC(=O)c2ccccc2NCCO)CC1)c1ccccc1NCCO	6.0	3.1	-2.8	2.4	-0.7	/
SMILES	SIAE inh	mABHD4 FP	TCR-CD3 inh	DAGLB inh	HTRA1 inhibitor	SIAE inh conf
COC(=O)C/C=C/[C@@H](C)[C@H](NC(=O)OCC(Cl)(Cl)Cl)c1ccc(-c2ccccc2)cc1	-8.1	-11.2	/	/	/	/
CC(C)(C)N/N=C/c1cc(Cl)cc([N+](=O)[O-])c1O	7.7	23.8	1.4	12.2	19.5	/
CCN1CCN(S(=O)(=O)c2ccc(Cl)c(C(=O)Nc3ccccc3N3CCCCC3)c2)CC1	17.1*	11.4	0.1	-0.7	-14.6	-2.3
CCc1cccc(NC(=O)Nc2cccs2)c1	17.2*	-1.4	0.2	-2.9	2.9	4.5
COc1ccc(N=Nc2c(N)n[nH]c2N)cc1	22.1*	-1.1	5.7	2.7	1.5	1.3
COc1ccc(CN2CCN(Cc3c[nH]c4ccccc34)CC2)cc1	1.2	18.4	1.0	0.9	18.2	/
CN(CCCCCCCCC(=O)/C=N/O)Cc1ccccc1	22.0*	3.9	-0.1	-3.5	5.0	9.4
O=C(Oc1cccc(-n2cnnn2)c1)C1CCCCC1	22.5*	-1.9	5.6	-1.3	-2.8	17.2*
Cc1ccccc1P(=O)(CO)c1ccccc1C	177.8*	1.4	-10.0	-2.1	1.5	2.7
CCOc1cc(/C=C2\N=C(SC)SC2=O)cc([N+](=O)[O-])c1OC(C)=O	/	/	/	9.9	19.6	/
CO[C@H]([C@H](C)/C=C/N(C)C=O)[C@@H](C)C(=O)CC[C@H](C)[C@H](O)[C@H](C)[C@H]1OC(=O)/C=C/C(C)=C/C[C@H](O)C[C@@H]2C=CC[C@@H](C[C@H](OC)[C@@]3(CO3)[C@@H](OC)C[C@@H](OC)[C@@H]1C)O2	2.6	4.6	/	/	/	/
COc1cc(NC(=O)c2cccs2)c(OC)cc1NC(=O)Cc1ccccc1	18.8*	2.1	-6.1	0.8	-0.9	0.1
CCCCNC(=O)C[C@H]1C[C@@]2(C(=O)OC)C(=C[C@H](C3CCCC3)O[C@@H]2C)N(CCc2ccc(OC)c(OC)c2)C1=O	-1.5	-5.1	/	/	/	/
CCOC(=O)c1sc(Nc2nc3cc4c(cc3s2)OCO4)cc1C	19.0*	0.2	-9.8	-0.2	7.8	6.8
Cn1c(=O)c2[nH]c(SCC(=O)N3CCN(c4cccc(C(F)(F)F)c4)CC3)nc2n(C)c1=O	2.3	1.1	/	/	/	/
S=C(NCc1ccc2[nH]c3c(c2c1)CCCC3)Nc1ccccc1	23.4*	13.9	1.1	1.8	17.4	8.9
CCCc1nc2c(C)cc(Br)cn2c1Cc1ccccc1OC	2.9	-4.5	-8.1	/	/	/
COc1cc(/C=N/Nc2nc3ccccc3s2)ccc1OC(=O)c1ccccc1F	21.5*	4.6	-0.9	0.3	-2.1	-11.2
Cn1c2ccccc2c2cc(/C=N/NC(=O)c3cc(O)cc(O)c3)ccc21	-21.9	-29.8	11.9	1.8	-41.3	/
O=C(Cc1csc(NC(=O)c2ccccc2)n1)NO	22.2*	12.0	-6.5	-2.3	6.7	15.0

Bioassay records (PubChem BioAssay)
